This is an account of results in publication PMC4575845 (Journal of biomolecular screening, 2015).

≈ marks a conversion by molar mass, not a printed value. Entries after “also recorded” stand apart in the source; their conditions may differ.

In series [1] the target is T1, P. aeruginosa GluRS (Pseudomonas aeruginosa, UniProt Q9XCL6).
T1 sequence (Q9XCL6 1-494): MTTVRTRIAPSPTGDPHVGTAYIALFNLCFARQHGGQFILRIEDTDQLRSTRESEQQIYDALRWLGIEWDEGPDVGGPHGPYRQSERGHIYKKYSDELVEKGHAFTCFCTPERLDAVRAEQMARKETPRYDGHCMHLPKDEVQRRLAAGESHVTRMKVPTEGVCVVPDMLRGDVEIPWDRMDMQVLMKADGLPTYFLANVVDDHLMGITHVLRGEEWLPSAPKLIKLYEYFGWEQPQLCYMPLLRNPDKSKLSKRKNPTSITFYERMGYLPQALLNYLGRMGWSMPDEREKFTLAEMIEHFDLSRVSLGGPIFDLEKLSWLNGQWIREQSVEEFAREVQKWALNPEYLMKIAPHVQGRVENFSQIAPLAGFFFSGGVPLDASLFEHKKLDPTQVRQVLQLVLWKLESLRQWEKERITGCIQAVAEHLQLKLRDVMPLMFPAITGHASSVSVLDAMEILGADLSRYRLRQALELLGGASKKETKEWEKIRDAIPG
In words: SPA-based tRNA aminoacylation assay. Type of series: biochemical. The method in brief: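 P. aeruginosa GluRS was expressed in E. coli Rosetta 2(DE3) from pET101 and Ni-NTA purified. Final mix: 50 mM Tris-HCl pH 7.5, 8 mM MgCl2, 1.25 mM ATP, 1 mM spermine, 1 mM DTT, 100 µM [3H]Glu, 0.1 µM enzyme. Compound (200–0.4 µM) preincubated 15 min ambient; E. coli tRNA (0.75 µM tRNAGlu) added; 1 h 37 °C; EDTA stop. Poly-L-lysine yttrium silicate SPA beads (citrate pH 2.0), 1 h RT, scintillation count.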

The test system of series [2] is Enterococcus faecalis (ATCC 29212). Description: Broth microdilution MIC. In kind it is cell-based. Conditions: ATCC29212. For orientation: Dilution methods test growth across graded concentrations, often in twofold steps.
The test system of series [3] is Streptococcus pneumonia (ATCC 49619). In words: Broth microdilution MIC. Type of series: cell-based. Conditions: Streptococcus pneumoniae, ATCC49619.
The subject of another series is E. faecalis. In words: Time-kill study. In kind it is cell-based, Enterococcus faecalis. The note with it: 4x MIC, 0-24 h. An outline of the steps: (§1)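 Time-kill per CLSI M26-A, with compound at 4× MIC (broth microdilution MIC per CLSI M7-A7). Medium: Brain Heart Infusion or Trypticase Soy Broth, with or without 3% lysed horse blood. Viable counts by plating for CFU at 0, 2, 4, 6 and 24 h versus compound-free control cultures.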

The test system of a further series is S. pneumoniae. In words: Time-kill study. In kind it is cell-based, Streptococcus pneumoniae. Conditions: 4x MIC. The method in brief: as §1
A further series has as its system NIH/3T3 cells. In words: MTT in vitro cytotoxicity test. The note with it: 25–800 µg/mL, 24 h. Type of series: cell-based.
In series [4] the target is T1, P. aeruginosa GluRS. Description: Binding mode assay. Conditions: for mode of inhibition with respect to ATP: IC50 at ATP 25-1000 µM, Glu 100 µM; for mode of inhibition with respect to Glu: IC50 at Glu 25-300 µM, ATP held constant. In kind it is biochemical. The method in brief:
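IC50 by the same SPA aminoacylation assay, with 0.05 µM P. aeruginosa GluRS and compound at 200–0.4 µM final, preincubated 15 min RT. Started with E. coli tRNA (0.75 µM tRNAGlu), 1 h at 37 °C, EDTA stop. DMSO-only positive controls. ATP series 25–1000 µM at 100 µM Glu. Glu series 25–300 µM at constant saturating ATP. Sigmoidal dose–response fit; mode inferred from IC50 change versus substrate level.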

Series [5] concerns Staphylococcus aureus (ATCC 29213). In words: Broth microdilution MIC. In kind it is cell-based. The note with it: ATCC29213.
For another series, the system named is S. aureus. In words: Time-kill study. In kind it is cell-based, Staphylococcus aureus. Conditions: 4x MIC.

Usually IC50 stands for the point on the concentration scale where inhibition reaches its midpoint. What is called MIC is the lowest concentration found to suppress growth. `O=C(Nc1ccc(-c2cc(C(F)(F)F)nn2-c2ccccc2)cc1)Nc1ccc(F)cc1F` [BT_03F04, 1-(2,4-difluorophenyl)-3-{4-[1-phenyl-3-(trifluoromethyl)-1H-pyrazol-5-yl]phenyl}urea] had an IC50 against P. aeruginosa GluRS [1] of 21.9 µM. Besides, the MIC in [2] was 2 µg/mL (≈ 4.36 µM). Moreover, the MIC in series [3] came out at 8 µg/mL (≈ 17.5 µM). Moreover, in the series with E. faecalis, the bacteriostatic or bactericidal result is “bacteriostatic” and the “decrease in colony-forming units (CFUs) compared to the control” value was 2–3 log10. Further, in the series on S. pneumoniae (0-24 h), the bacteriostatic or bactericidal entry was “bacteriostatic” and the “decrease in colony-forming units (CFUs) compared to the control” value was 2–3 log10. For the same molecule, the “cytotoxicity (MTT)” value with NIH/3T3 cells is “not observed to be toxic”. In addition, at P. aeruginosa GluRS [4], the “mode of inhibition with respect to ATP” value is on record as “noncompetitive” and the “mode of inhibition with respect to Glu” value is reported as “noncompetitive”.

At P. aeruginosa GluRS [1], `CC1(C)SC(=S)N(/N=C/C=C/c2ccc([N+](=O)[O-])o2)C1N(O)C(=O)Nc1cccc(Cl)c1` (centres unmarked) [BT_04B09, 3-(3-chlorophenyl)-1-(5,5-dimethyl-3-{(E)-[(2E)-3-(5-nitrofuran-2-yl)prop-2-en-1-ylidene]amino}-2-thioxo-1,3-thiazolidin-4-yl)-1-hydroxyurea] displayed an IC50 of 24.9 µM. The MIC in series [3] and in [5] was 32 µg/mL (≈ 64.5 µM) each time. The bacteriostatic or bactericidal entry in the series with S. pneumoniae (0-24 h) and in the series on S. aureus (0-24 h) was “bactericidal” throughout. Further, in the series with S. pneumoniae (all times tested), the “inhibition of growth in time-kill” value was “completely”. Besides, the regrowth in time-kill entry in the series on S. aureus (at 24 h) is listed as “some regrowth”. For the same molecule, the “cytotoxicity (MTT)” value in the series with NIH/3T3 cells is reported as “not observed to be toxic”. For the same molecule, the “mode of inhibition with respect to ATP” value on P. aeruginosa GluRS [4] is given as “noncompetitive; also recorded: remain constant”. Also, the “mode of inhibition with respect to Glu” value at P. aeruginosa GluRS [4] was “competitive”.
